Results of several laboratories.
Target: Delta-type opioid receptor (OPRD1, Homo sapiens, UniProt P41143)
Effect on: ligand displacement
Tested at: 10 µM

| Structure (SMILES) | technique | inhibition [%] |
| --- | --- | --- |
| COc1cc(NC(C)=O)c(Cl)cc1C(=O)Nc1nccs1 |  | 20.9 |
| O=C1N=C(N2CCCCN2)S/C1=C\c1ccc(F)cc1O | radioligand | 13 |
| Cc1cc(-c2nc(CN3CCNCC3)no2)cc2c1C(=O)N(Cc1ccc(OC(F)(F)F)cc1)C2 | radioligand | 45 |
| O=C(c1ccc(Cl)cc1)N(Cc1ccccc1)C1CCCCC1 |  | 33.4 |
| CCCNc1nc2ccccc2n1Cc1ccc(Cl)cc1 |  | -5.69 |
| CCN(Cc1ccccc1C(F)(F)F)C(=O)C1CCN(S(=O)(=O)c2ccc3[nH]ncc3c2)CC1 | radioligand | 6 |
| N#Cc1cc(Cn2c(N3CCCC3)nc3ccccc32)ccc1F |  | -11.4 |
| CCN(CC)c1ccc(C2Nc3ccc(C(=O)c4ccccc4)cc3NC3=C2C(=O)CC(C)(C)C3)cc1 (centres unmarked) | radioligand | 12 |
